Bioassay records as filed in PubChem BioAssay.
An excerpt weighted towards active compounds, which were near 2.4% of everything screened.
FID counter = fluorescent intercalator displacement, NS3 helicase counter-screen; AID 1845; 290,000 tested, 0.17% active; inhibition, % at 7.9 µM; DNA fluorescent intercalator displacement, fluorescence; in the data active means inhibition above about 37%;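 further: 0% = vehicle and 100% = reference compound; higher means more ethidium bromide displaced from hairpin DNA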
TMEM16A act = mouse TMEM16A channel activation, primary screen. 340,000 tested, 0.3% active. AID 623877. HEK293 TMEM16A/YFP-H148Q/I152L, iodide quench fluorescence; stronger effect = lower value. Q8BHY3. B-score at 10 µM;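 active means fluorescence-ratio B-score plate-corrected deviation score at least 3 library SD below zero, with starting fluorescence score within 5 deviations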;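 further: channel opened by trigger with iodide after compound preincubation; score built on the fluorescence ratio of max minus min over baseline; more negative score means more quench and so TMEM16A activation or potentiation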
UBC13 inh = human UBC13 polyubiquitination inhibition; P61088; inhibition, % at 20 µM; UBC13 polyubiquitin chain formation, TR-FRET; 330,000 tested, 0.47% active; in the data active means inhibition above about 45%, passing the limit was not always enough
Apaf1 inhib = inhibitors of human Apaf-1 apoptosome; O14727; reconstituted apoptosome caspase-3 activity, DEVD-Rh110 fluorescence; inhibition, % at 20 µM; 330,000 tested, 0.71% active; AID 489030; active means inhibition of at least 40% at 20 µM;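 further: plate controls were DMSO wells for no effect and DEVD-CHO caspase inhibitor wells for full effect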
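Medium: Hepes buffer, pH 7.5 / System: biochemical Apaf-1 apoptosome reconstitution / Measured by: Rh110 fluorescence, excitation 480 nm, emission 540 nm / Times: compound with Apaf-1, dATP, procaspase-3 30 min, then 50 min reaction, room temperature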
TMEM16A inh = mouse TMEM16A channel inhibition, primary screen. normalized B-score (activity score, 25-100; higher = stronger inhibition) at 10 µM. Q8BHY3. 310,000 tested, 1.2% active. HEK293 TMEM16A/YFP iodide influx fluorescence, ionomycin;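 active means ratio plate-corrected score three or more library SD toward inhibition, starting fluorescence score within five deviations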;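 further: score derived from kinetic fluorescence span divided by baseline fluorescence per well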
TMEM16A reconf = re-confirmation of mouse TMEM16A chloride channel inhibitors; shares compounds with TMEM16A inh; HEK293 TMEM16A/YFP-H148Q, iodide quench fluorescence; ionomycin added to raise cell calcium; inhibition, % at 10 µM; 2,300 tested, 39% active;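 active means mean duplicate percent inhibition, scaled so buffer wells are 0 and the reference blocker 100, over three buffer SD above buffer mean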
TMEM16A Ca cntr = calcium mobilization counter-screen hit for TMEM16A inhibitor series; TMEM16A/YFP HEK293, Fluo4 calcium mobilization; calcium response (% of ionomycin), % at 10 µM; shares compounds with TMEM16A inh; 2,300 tested, 2% active;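 active means duplicate-averaged calcium signal over 20% of the ionomycin maximum, relative to buffer baseline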;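 further: each well's signal is peak minus trough fluorescence divided by its pre-addition baseline; 0% = buffer wells and 100% = ionomycin wells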
YFP-HEK293 quench = counter-screen for TMEM16A inhibitors: effect in parental YFP-HEK293 cells; shares compounds with TMEM16A inh; iodide YFP quench, ionomycin; YFP ratio F(max-min)/F0 at 10 µM; 2,300 tested, under 10 active;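 active means yellow fluorescent protein signal ratio exceeding the buffer control mean by over 5 SD of those controls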;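 further: ratio is mean of duplicate wells from kinetic YFP trace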
ClC-1 inh = rat ClC-1 inhibition, TMEM16A specificity screen. shares compounds with TMEM16A inh. CHO ClC-1-YFP, iodide influx fluorescence quench; iodide control reads 0, buffer control 100. ratio percent, % at 10 µM. 2,300 tested, under 10 active. AID 652236;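 active means duplicate-mean ratio percent above the mean of iodide-only control wells, which defines zero, plus 5 of their SD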;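 further: higher percent means stronger block of ClC-1 iodide influx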
* = called active by the depositor; i = inactive; / = not tested or not shown.

SMILES	FID counter	TMEM16A act	UBC13 inh	Apaf1 inhib	TMEM16A inh	TMEM16A reconf	TMEM16A Ca cntr	YFP-HEK293 quench	ClC-1 inh
COc1ccc(S(=O)(=O)N2CCN=C2SCc2cccnc2)cc1	-19	i	-5	-5	i	/	/	/	/
COc1ccc(C2CC(=O)c3cnc(N4CCN(Cc5ccccc5)CC4)nc3C2)cc1 (stereo not drawn)	-9	i	11	18	25*	i	i	-1.1	-5
CC#CC(=O)N1CCCC(Cc2cccc(OC)c2)(C(=O)OCC)C1 (stereo not drawn)	-32	i	-6	5	i	/	/	/	/
O=C(NCCCSc1ccccc1)c1cc(Br)ccc1O	-8	i	-1	21	100*	52%*	i	-1.3	-24
O=C(CSc1ccc(Cl)cc1Cl)N1CCC(c2nc3ccccc3s2)CC1	-25	i	10	26	100*	i	i	-0.98	-6
Cc1cc(C(=O)OCC(=O)Nc2ccc(F)cc2F)c(C)o1	-3	i	0	-6	100*	i	i	-0.87	-16
CCOc1ccccc1NC(=O)Cn1nnc(C(=O)NCc2ccc3c(c2)OCO3)c1N	-31	i	-2	6	i	/	/	/	/
CN(C)S(=O)(=O)c1cc(NC(=O)CSc2nn(-c3ccc(Cl)cc3)c(=S)s2)ccc1Cl	-8	i	-11	16	i	/	/	/	/
CCOc1ccc(-c2n[nH]c(C)c2Oc2ccccc2OC)c(O)c1	-13	i	13	14	i	/	/	/	/
COc1ccc(-c2nc3ccccc3n2Cc2ccccc2)cc1	-19	i	6	12	i	/	/	/	/
COc1ccc2c(c1)cc1c(=O)n(CC(=O)NCCCN3CCOCC3)nc(C)n12	9	i	-11	6	i	/	/	/	/
COc1ccc(N=c2oc3c(OC)cccc3cc2C(=O)NCc2ccco2)cc1OC	-1	i	-24	27	i	i	i	-1.1	2
Cc1ncc(CO)c(/C=N/NC(=S)Nc2cccc(Cl)c2)c1O	-1	i	22	-8	i	/	/	/	/
O=[N+]([O-])c1cccc(N=Nc2ccc(O)cc2O)c1	/	i	/	/	/	/	/	/	/
Cc1nn(Cc2ccc(C(=O)Nc3ccccc3C(F)(F)F)o2)c(C)c1Br	-25	i	31	12	i	/	/	/	/
COCCNC(=O)C1CCC(CNS(=O)(=O)c2ccccc2)CC1 (stereo not drawn)	-8	i	-1	-2	i	/	/	/	/
COc1cc([C@@H]2CC=C(C(=O)O)[C@H](c3cccc(Cl)c3)N2S(=O)(=O)c2ccc(C)cc2)cc(OC)c1OC	/	i	-9	8	i	/	/	/	/
COc1cc(NS(=O)(=O)c2ccc(Br)s2)cc(OC)c1	-3	i	-9	7	25*	32%*	i	-0.98	-6
O=C(Nc1ccc2c(c1)OCO2)N1CCN(C(=O)C2CCCO2)CC1 (stereo not drawn)	0	i	-1	-4	25*	i	i	-1.1	-4
COc1ccccc1OCC(=O)NNc1c2ccccc2nc2ccccc12	-17	i	-42	9	25*	17%*	i	-1	-4
C=CCN1C(=O)S/C(=C/c2ccsc2)C1=O	-2	i	-9	7	i	/	/	/	/
CN(c1ccccc1)S(=O)(=O)c1ccc(C(=O)Nc2nnc(-c3ccc(F)cc3)o2)cc1	3	/	-22	8	100*	18%*	i	-1	-8
O=C(CSc1nc2ccccc2c(=O)[nH]1)N1CCOCC1	1	i	-2	-16	i	i	i	-1.3	-6
Cc1ccc(C(=O)NC(=S)NNC(=O)COc2ccccc2C)cc1	-2	i	-2	-3	25*	20%*	i	-0.92	-5
